Data on six compounds can be found in ChEMBL document CHEMBL1136045, “Synthesis, in vitro receptor binding, and in vivo evaluation of fluorescein and carbocyanine peptide-based optical contrast agents” (J Med Chem, 2002).

By IC50 is commonly meant the concentration needed to halve the response being measured.

In this experiment the target is Somatostatin receptor. In words: In vitro binding affinity of [111In]DTPA-[Y3]-octreotate to somatostatin receptor in the rat pancreatic tumor cell line, […]. The method, boiled down:
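Competition binding on CA20948 rat pancreatic cell membranes with the tracer [111In]-DTPA-[Y3]-octreotate and increasing concentrations of unlabeled competitor. Incubation 90 min at room temperature, then filtration and buffer washes. Filter-bound radioactivity was gamma-counted, and IC50 came from a four-parameter curve fit. Specific activity of the radiolabeled peptide was >1400 Ci/mmol.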

Take `C[C@@H](O)[C@H](NC(=O)[C@H]1CSSC[C@H](NC(=O)[C@@H](Cc2ccccc2)NC(=O)CNC(=O)[C@H](CO)NC(=O)CNC(=S)Nc2ccc3c(c2)C(=O)OC32c3ccc(O)cc3Oc3cc(O)ccc32)C(=O)N[C@@H](Cc2ccc(O)cc2)C(=O)N[C@H](Cc2c[nH]c3ccccc23)C(=O)N[C@@H](CCCCN)C(=O)N[C@H]([C@@H](C)O)C(=O)N1)C(=O)O`: the IC50 was found to be 285.2 nM.

For `C[C@@H](O)[C@H](NC(=O)[C@H]1CSSC[C@H](NC(=O)[C@@H](Cc2ccccc2)NC(=O)C(CCCCN)/N=C(\S)Nc2ccc3c(c2)C(=O)OC32c3ccc(O)cc3Oc3cc(O)ccc32)C(=O)N[C@@H](Cc2ccc(O)cc2)C(=O)N[C@H](Cc2c[nH]c3ccccc23)C(=O)N[C@@H](CCCCN)C(=O)N[C@H]([C@@H](C)O)C(=O)N1)C(=O)O` (stereo partly specified), the half-maximal inhibitory concentration (IC50) was found to be 6.4 nM.

In turn, `C[C@@H](O)[C@H](NC(=O)[C@H]1CSSC[C@H](NC(=O)[C@@H](Cc2ccccc2)NC(=O)C(N)CCCC/N=C(\S)Nc2ccc3c(c2)C(=O)OC32c3ccc(O)cc3Oc3cc(O)ccc32)C(=O)N[C@@H](Cc2ccc(O)cc2)C(=O)N[C@H](Cc2c[nH]c3ccccc23)C(=O)N[C@@H](CCCCN)C(=O)N[C@H]([C@@H](C)O)C(=O)N1)C(=O)O` (stereo partly specified) had a 50% inhibitory concentration (IC50) of 187.8 nM.

With `C[C@@H](O)[C@@H](CO)NC(=O)[C@H]1CSSC[C@H](NC(=O)[C@H](N)Cc2ccccc2)C(=O)N[C@@H](Cc2ccc(O)cc2)C(=O)N[C@H](Cc2c[nH]c3ccccc23)C(=O)N[C@@H](CCCCN)C(=O)N[C@H]([C@@H](C)O)C(=O)N1`, the IC50 is recorded as 0.4 nM.

Take `C[C@@H](O)[C@H](NC(=O)[C@H]1CSSC[C@H](NC(=O)[C@@H](Cc2ccccc2)NC(=O)C(CCCC/N=C(/S)Nc2ccc3c(c2)C(=O)OC32c3ccc(O)cc3Oc3cc(O)ccc32)NC(=O)CN2CCN(CC(=O)O)CCN(CC(=O)O)CCN(CC(=O)O)CC2)C(=O)N[C@@H](Cc2ccc(O)cc2)C(=O)N[C@H](Cc2c[nH]c3ccccc23)C(=O)N[C@@H](CCCCN)C(=O)N[C@H]([C@@H](C)O)C(=O)N1)C(=O)O` (stereo partly specified): the IC50 is listed as 10.3 nM. This IC50 is about 26-fold higher than that of the compound before.

For the compound `C[C@@H](O)[C@H](NC(=O)[C@H]1CSSC[C@H](NC(=O)[C@@H](Cc2ccccc2)NC(=O)CN(CCN(CCN(CC(=O)O)CC(=O)O)CC(=O)O)CC(=O)O)C(=O)N[C@@H](Cc2ccc(O)cc2)C(=O)N[C@H](Cc2c[nH]c3ccccc23)C(=O)N[C@@H](CCCCN)C(=O)N[C@H]([C@@H](C)O)C(=O)N1)C(=O)O`, the IC50 came to 1.9 nM.
